One may read the inhibition as the relative decrease from the control value, in per cent. A high value points to a strong effect. One may read the EC50 as the concentration that produces a half-maximal response. Low values mean a more potent agent, high ones a less potent agent. As usually defined, the IC50 is the concentration needed to halve the response being measured. A lower IC50 goes with higher potency. For orientation: amount remaining means what is left of the initial amount, in per cent.

SMILES strings stand for the structures. Bounds are passed on as bounds.

The record followed here is ChEMBL document CHEMBL1955823, “Imidazo[1,2-a]pyrazines as novel PI3K inhibitors” (Bioorg Med Chem Lett, 2012).

For data set [1], the target named is T1, Serine/threonine-protein kinase Sgk1 (Homo sapiens) (UniProt O00141).
T1 sequence (whole entry): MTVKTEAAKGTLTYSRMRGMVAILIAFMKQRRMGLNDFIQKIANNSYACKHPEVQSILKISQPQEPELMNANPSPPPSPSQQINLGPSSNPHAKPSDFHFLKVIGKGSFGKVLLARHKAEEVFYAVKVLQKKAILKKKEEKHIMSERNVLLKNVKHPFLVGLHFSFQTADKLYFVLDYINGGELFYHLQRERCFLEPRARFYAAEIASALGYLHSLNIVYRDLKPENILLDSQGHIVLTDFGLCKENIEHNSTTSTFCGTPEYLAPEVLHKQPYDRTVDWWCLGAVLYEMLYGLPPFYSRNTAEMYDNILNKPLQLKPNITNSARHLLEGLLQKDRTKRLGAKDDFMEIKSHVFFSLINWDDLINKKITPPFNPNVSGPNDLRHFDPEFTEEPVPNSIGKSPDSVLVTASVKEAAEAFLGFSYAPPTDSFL
The experiment in a line: Inhibition of SGK1 at 5 to 10 uM.

Data set [2] deals with T2, PI3-kinase p110-alpha/p85-alpha (Homo sapiens, UniProt P42336). The data set is described as follows: Inhibition of PI3K p110alpha/p85alpha-mediated AKT1 phosphorylation at Ser473 in human U2OS cells. The data set is classed as cell-based. In outline:
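Endogenous phospho-Akt1 (Ser473) measured in U2OS osteosarcoma cells kept in 0.1% FBS and then serum-stimulated; read-out by cell-based ELISA with femto chemiluminescent substrate.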

Data set [3] addresses Dual specificity mitogen-activated protein kinase kinase 1 (Homo sapiens) (UniProt Q02750). The data set is described as follows: Inhibition of MEK1 at 5 to 10 uM.
Another data set is filed under the species Homo sapiens. The experiment in a line: Selectivity ratio of Kiapp for human PI3K p110alpha/p85alpha to Kiapp for human PI3K p110delta/p85alpha.
The target of data set [4] is Casein kinase I isoform alpha (Homo sapiens) (UniProt P48729). The data set is described as follows: Inhibition of CK1alpha1 at 5 to 10 uM.
Sequence of Casein kinase I isoform alpha (Homo sapiens) (P48729 2-337 limits assumed): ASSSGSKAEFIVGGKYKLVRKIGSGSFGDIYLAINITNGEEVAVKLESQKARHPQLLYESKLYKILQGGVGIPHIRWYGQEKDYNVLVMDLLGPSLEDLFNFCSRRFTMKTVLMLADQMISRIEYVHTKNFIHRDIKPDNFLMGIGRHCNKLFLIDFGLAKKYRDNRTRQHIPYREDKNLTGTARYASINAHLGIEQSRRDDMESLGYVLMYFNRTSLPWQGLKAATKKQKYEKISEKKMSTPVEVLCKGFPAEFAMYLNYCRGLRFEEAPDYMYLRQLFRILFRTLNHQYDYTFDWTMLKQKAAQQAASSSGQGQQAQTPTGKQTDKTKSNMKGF
Data set [5] addresses T2, PI3-kinase p110-alpha/p85-alpha. The data set is described as follows: Inhibition of human PI3K p110alpha/p85alpha. The data set is classed as protein-complex assay. As to conditions: read-out: Ki(app).
A further data set concerns the target PI3K p110 beta/p85 alpha (Homo sapiens, UniProt P42338). The experiment in a line: Inhibition of human PI3K p110beta/p85alpha. The format is protein-complex assay. To be noted: read-out: Ki(app).
Data set [6] deals with RAC-alpha serine/threonine-protein kinase (Homo sapiens) (UniProt P31749). The experiment in a line: Inhibition of AKT1 at 5 to 10 uM.
Sequence of RAC-alpha serine/threonine-protein kinase (Homo sapiens) (P31749 whole entry): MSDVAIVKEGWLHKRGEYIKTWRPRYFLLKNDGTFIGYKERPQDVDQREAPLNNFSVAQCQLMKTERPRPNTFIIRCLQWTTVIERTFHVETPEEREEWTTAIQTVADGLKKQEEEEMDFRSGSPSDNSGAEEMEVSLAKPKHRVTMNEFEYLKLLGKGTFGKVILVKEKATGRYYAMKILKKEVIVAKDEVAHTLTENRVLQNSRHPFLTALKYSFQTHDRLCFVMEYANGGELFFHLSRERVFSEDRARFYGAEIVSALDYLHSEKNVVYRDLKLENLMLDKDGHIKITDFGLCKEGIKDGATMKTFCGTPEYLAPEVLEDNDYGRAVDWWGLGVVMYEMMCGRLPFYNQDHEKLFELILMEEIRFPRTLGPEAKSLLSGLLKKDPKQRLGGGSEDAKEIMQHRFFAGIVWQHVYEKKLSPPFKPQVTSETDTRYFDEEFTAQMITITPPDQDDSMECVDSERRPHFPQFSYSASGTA
Data set [7] addresses T3, NUAK family SNF1-like kinase 1 (Homo sapiens) (UniProt O60285).
T3 sequence (whole entry): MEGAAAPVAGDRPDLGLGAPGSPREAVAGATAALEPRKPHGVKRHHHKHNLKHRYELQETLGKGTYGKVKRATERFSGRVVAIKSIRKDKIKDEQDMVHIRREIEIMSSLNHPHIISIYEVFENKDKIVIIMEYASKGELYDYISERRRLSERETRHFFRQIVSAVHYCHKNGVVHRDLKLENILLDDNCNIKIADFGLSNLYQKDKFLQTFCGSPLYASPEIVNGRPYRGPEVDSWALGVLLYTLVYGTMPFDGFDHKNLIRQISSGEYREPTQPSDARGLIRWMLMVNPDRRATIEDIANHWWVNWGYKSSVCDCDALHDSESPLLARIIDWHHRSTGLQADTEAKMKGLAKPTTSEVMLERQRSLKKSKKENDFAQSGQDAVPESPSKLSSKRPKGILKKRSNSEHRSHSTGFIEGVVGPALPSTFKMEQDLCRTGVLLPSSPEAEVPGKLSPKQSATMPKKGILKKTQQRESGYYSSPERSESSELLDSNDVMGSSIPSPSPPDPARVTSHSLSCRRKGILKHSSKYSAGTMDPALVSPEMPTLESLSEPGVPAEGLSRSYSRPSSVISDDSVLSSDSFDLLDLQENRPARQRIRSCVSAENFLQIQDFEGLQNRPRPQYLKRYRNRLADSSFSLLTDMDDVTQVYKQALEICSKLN
The experiment in a line: Inhibition of ARK5 at 5 to 10 uM.

For data set [8], the target named is T2, PI3-kinase p110-alpha/p85-alpha. The experiment in a line: Inhibition of PI3K p110alpha/p85alpha. The data set is classed as protein-complex assay. The method in brief:
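Biochemical kinase assay following the kit manufacturer's protocol with a modified kinase buffer (50 mM HEPES pH 7.5, 3 mM MgCl2, 100 mM NaCl, 1 mM EGTA, 0.04% CHAPS, 2 mM TCEP, 0.01 mg/ml BGG); 10 nM enzyme; ATP 50 µM; values are averages of two independent experiments, each in duplicate.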

For data set [9], the target named is Mitogen-activated protein kinase 8 (Homo sapiens) (UniProt P45983). The experiment in a line: Inhibition of JNK1 at 5 to 10 uM.
Sequence of Mitogen-activated protein kinase 8 (Homo sapiens) (P45983 whole entry): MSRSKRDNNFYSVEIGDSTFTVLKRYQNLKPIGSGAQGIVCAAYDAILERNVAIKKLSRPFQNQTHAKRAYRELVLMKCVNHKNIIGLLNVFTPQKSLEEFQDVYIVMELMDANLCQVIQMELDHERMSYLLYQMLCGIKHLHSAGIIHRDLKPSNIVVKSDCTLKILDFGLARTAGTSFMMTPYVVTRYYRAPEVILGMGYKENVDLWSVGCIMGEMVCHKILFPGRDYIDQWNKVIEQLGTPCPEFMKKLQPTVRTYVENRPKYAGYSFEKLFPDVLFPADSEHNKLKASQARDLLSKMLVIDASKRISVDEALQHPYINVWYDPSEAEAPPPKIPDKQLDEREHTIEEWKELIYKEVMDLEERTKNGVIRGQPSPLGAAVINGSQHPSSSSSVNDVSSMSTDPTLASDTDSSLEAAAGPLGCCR
Data set [10] addresses Serine/threonine-protein kinase pim-1 (Homo sapiens) (UniProt P11309). The experiment in a line: Inhibition of PIM1 at 5 to 10 uM.
For a further data set, the target named is T4, CYP1A2 (Homo sapiens, UniProt P05177).
T4 sequence (P05177 whole entry): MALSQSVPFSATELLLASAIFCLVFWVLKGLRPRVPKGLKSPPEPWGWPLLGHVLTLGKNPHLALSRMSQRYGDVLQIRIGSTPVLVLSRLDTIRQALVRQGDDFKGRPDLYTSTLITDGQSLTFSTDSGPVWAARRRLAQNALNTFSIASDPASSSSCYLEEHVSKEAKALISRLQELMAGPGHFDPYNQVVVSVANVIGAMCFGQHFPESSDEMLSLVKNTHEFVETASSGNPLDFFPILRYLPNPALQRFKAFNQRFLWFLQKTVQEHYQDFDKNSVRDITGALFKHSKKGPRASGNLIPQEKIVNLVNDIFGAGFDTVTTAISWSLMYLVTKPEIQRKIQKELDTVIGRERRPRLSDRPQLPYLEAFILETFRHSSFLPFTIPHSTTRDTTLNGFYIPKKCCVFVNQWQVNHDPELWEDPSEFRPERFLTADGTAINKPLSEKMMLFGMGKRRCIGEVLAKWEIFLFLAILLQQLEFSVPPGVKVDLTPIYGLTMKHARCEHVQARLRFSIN
The experiment in a line: Inhibition of CYP1A2 at 10 uM. The format is ADME. In outline: (§1)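 CYP isoform panel (1A2, 2C9, 2C19, 2D6, 3A4); percent inhibition recorded at 10 µM test compound; run in duplicate by an outside contractor.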

For another data set, the target named is CYP3A4 (Homo sapiens, UniProt P08684). The experiment in a line: Inhibition of CYP3A4 at 10 uM. The format is ADME. The method in brief: as §1
A further data set deals with CYP2C19 (Homo sapiens, UniProt P33261). The experiment in a line: Inhibition of CYP2C19 at 10 uM. The data set is classed as ADME. The method in brief:
as §1

The target in another data set is CYP2C9 (Homo sapiens, UniProt P11712). The data set is described as follows: Inhibition of CYP2C9 at 10 uM. The data set is classed as ADME. The method in brief:
as §1

Data set [11] in a line: Metabolic stability in mouse liver microsomes assessed as compound remaining at 1 uM after 30 mins.
The next data set has as its target CYP2D6 (Homo sapiens, UniProt P10635). The data set is described as follows: Inhibition of CYP2D6 at 10 uM. The data set is classed as ADME. In outline:
as §1

A short description of data set [12]: Metabolic stability in human liver microsomes assessed as compound remaining at 1 uM after 30 mins.

Sequence of Serine/threonine-protein kinase pim-1 (Homo sapiens) (P11309 whole entry, looked up): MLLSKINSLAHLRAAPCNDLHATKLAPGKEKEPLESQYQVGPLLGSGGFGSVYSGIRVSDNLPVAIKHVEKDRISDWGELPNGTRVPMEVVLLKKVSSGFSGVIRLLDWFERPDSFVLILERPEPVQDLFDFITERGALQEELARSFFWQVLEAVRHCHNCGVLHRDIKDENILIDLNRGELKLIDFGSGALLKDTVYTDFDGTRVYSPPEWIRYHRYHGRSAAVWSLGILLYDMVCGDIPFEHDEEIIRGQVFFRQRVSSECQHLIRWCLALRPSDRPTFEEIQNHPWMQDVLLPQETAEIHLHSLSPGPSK
Sequence of Dual specificity mitogen-activated protein kinase kinase 1 (Homo sapiens) (Q02750 whole entry): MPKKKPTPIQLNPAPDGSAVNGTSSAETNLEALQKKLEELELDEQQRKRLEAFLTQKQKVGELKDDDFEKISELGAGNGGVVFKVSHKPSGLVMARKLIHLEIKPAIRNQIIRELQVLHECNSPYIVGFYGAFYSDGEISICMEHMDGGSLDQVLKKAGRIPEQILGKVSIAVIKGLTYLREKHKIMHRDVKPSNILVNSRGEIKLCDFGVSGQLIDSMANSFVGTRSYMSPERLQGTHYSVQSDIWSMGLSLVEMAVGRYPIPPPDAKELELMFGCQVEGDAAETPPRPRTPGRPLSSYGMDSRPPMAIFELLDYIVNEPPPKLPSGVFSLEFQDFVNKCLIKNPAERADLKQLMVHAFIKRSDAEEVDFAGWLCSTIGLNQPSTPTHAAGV
T2 sequence (P27986 whole entry): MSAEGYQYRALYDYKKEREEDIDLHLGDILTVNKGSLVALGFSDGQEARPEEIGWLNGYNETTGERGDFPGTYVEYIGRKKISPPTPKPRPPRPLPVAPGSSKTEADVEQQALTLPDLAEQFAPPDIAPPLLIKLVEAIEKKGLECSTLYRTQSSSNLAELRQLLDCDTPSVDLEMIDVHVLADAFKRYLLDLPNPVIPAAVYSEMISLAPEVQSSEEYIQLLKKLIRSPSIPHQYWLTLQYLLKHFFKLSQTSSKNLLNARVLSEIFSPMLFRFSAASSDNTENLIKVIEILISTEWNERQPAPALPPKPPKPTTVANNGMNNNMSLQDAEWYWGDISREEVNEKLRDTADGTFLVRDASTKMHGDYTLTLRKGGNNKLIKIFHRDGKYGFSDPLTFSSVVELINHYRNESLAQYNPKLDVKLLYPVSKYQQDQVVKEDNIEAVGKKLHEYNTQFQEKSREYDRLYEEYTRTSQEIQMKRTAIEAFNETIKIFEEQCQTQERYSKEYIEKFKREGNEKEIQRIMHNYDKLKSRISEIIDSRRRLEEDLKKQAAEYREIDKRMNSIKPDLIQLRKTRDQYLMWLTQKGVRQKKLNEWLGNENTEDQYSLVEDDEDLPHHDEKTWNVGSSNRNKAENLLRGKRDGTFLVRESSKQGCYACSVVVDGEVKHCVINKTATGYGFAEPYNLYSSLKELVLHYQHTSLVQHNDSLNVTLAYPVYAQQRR
T2 sequence (P42336 whole entry): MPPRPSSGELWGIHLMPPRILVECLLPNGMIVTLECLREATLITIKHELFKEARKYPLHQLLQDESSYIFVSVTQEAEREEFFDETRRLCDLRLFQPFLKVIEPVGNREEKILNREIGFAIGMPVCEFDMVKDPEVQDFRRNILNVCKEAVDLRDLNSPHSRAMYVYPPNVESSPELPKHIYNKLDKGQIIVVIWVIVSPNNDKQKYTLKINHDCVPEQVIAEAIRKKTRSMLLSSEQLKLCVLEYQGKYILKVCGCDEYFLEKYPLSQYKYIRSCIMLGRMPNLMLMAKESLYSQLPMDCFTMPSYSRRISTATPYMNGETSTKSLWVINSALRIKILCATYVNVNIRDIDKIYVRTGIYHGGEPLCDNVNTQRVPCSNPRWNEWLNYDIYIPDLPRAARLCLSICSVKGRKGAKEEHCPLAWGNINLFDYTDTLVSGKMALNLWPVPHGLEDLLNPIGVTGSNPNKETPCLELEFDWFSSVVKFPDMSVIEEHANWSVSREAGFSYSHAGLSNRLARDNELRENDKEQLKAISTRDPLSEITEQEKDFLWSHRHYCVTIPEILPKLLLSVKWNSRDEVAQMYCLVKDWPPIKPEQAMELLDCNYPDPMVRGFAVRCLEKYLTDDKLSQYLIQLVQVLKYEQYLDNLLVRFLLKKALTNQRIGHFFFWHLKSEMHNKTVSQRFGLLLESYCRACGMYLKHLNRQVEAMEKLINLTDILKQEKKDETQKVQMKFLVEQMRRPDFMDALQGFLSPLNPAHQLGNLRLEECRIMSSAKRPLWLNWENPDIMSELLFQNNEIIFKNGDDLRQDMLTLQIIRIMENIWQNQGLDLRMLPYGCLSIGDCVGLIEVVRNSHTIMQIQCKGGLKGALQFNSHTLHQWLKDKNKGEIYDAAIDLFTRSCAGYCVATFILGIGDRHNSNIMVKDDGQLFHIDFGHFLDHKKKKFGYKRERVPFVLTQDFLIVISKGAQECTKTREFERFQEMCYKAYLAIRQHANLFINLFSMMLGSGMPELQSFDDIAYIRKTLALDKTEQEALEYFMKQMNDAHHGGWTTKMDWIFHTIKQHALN
Sequence of PI3K p110 beta/p85 alpha (P27986 whole entry): as the sequence (P27986 whole entry) above
Sequence of PI3K p110 beta/p85 alpha (P42338 whole entry): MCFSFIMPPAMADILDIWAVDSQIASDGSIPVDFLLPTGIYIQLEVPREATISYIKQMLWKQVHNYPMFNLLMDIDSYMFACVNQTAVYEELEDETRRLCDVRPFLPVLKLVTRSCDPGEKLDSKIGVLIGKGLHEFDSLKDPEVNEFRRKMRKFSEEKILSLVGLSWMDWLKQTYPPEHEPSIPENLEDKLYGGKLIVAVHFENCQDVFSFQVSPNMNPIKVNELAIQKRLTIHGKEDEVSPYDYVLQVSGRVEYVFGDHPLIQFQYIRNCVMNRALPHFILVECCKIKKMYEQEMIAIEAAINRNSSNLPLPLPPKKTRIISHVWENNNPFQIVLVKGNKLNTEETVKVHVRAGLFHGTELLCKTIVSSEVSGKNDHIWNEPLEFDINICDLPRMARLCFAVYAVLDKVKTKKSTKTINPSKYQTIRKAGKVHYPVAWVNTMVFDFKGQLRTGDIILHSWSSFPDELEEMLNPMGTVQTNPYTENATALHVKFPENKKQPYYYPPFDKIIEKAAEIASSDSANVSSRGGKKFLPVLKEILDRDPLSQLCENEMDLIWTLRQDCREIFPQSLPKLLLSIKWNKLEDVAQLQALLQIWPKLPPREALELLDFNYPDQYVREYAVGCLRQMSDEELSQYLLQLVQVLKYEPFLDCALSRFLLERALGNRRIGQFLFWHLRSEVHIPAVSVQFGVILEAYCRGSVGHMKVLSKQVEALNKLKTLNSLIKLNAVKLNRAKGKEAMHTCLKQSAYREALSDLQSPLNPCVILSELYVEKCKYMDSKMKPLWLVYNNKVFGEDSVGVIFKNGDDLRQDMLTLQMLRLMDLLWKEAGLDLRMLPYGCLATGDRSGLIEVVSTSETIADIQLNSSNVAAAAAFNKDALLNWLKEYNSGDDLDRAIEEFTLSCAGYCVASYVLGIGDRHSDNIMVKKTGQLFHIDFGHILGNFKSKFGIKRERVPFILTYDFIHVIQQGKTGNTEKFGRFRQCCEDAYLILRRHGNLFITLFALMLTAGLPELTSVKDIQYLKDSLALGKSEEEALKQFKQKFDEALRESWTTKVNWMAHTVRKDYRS

`COCCCNC(=O)c1cn2cc(-c3cccc4[nH]ncc34)nc(N3CCOCC3)c2n1`: the inhibition in data set [1] is under 50%; in data set [3], under 50%; in [4], under 50%; in data set [6], 50%; in data set [7], under 50%; in [9] it was under 50%. In [10], the inhibition is under 50%. The same compound came in with an EC50 in data set [2] of 114 nM. For the same compound, in the data set listed under Homo sapiens, the Ratio Ki(app) came out at 21.4. In addition, the Ki in [5] is 60 nM; on PI3K p110 beta/p85 alpha, over 500 nM. In data set [8], this compound came in with an IC50 of 31 nM.

Turning to `CS(=O)(=O)N1CCN(Cc2nc3c(N4CCOCC4)nc(-c4cccc5[nH]ncc45)cn3c2Br)CC1`, the inhibition is under 50% in [1]; under 50% in data set [3]; under 50% in data set [4]; 50% in [6]; under 50% in data set [7]; under 50% in data set [9]. For the same compound, the inhibition in data set [10] was under 50%. The compound further gave an EC50 in data set [2] of 208 nM. Further, the Ratio Ki(app) in the data set filed under Homo sapiens worked out at 10.8. The Ki is 86 nM in data set [5] and over 500 nM at PI3K p110 beta/p85 alpha. In data set [8], this compound registered a concentration for half-maximal inhibition (IC50) of 47 nM.

Turning to `CNC(=O)c1cn2cc(-c3cccc4[nH]ncc34)nc(N3CCOCC3)c2n1`, the inhibition in data set [1] was under 50%; in data set [3], under 50%; in data set [4], under 50%; in data set [6], 50%; in [7], under 50%; in data set [9], under 50%. In data set [10], this compound showed an inhibition of under 50%. The same compound yielded an EC50 in data set [2] of 600 nM. The Ratio Ki(app) in the data set filed under Homo sapiens was found to be 6. Also, the Ki in data set [5] was 102 nM; at PI3K p110 beta/p85 alpha it was over 500 nM.

`O=C(NCCN1CCOCC1)c1cn2cc(-c3cccc4[nH]ncc34)nc(N3CCOCC3)c2n1`: the inhibition was under 50% in data set [1]; under 50% in data set [3]; under 50% in [4]; 50% in data set [6]; under 50% in [7]; under 50% in data set [9]. The compound further gave an inhibition in [10] of under 50%. The compound also returned a half-maximal effective concentration (EC50) in data set [2] of 452 nM. Besides, the Ratio Ki(app) in the data set listed under Homo sapiens is 10. The Ki is 65 nM in [5] and over 500 nM at PI3K p110 beta/p85 alpha.

Take `CS(=O)(=O)N1CCN(Cc2cn3c(Cl)c(-c4cccc5[nH]ncc45)nc(N4CCOCC4)c3n2)CC1`: the inhibition in data set [1] is under 50%; in data set [3] it was under 50%; in [4], under 50%; in data set [6], 50%; in [7], under 50%; in [9], under 50%. Further, the inhibition in [10] was under 50%. Also, the EC50 in data set [2] was 495 nM. Further, the Ratio Ki(app) in the data set filed under Homo sapiens was 3.2. The Ki in data set [5] was 210 nM; at PI3K p110 beta/p85 alpha it was over 500 nM. The inhibition at 10 µM against CYP1A2, at CYP3A4, on CYP2C19, against CYP2C9 and against CYP2D6 was under 25% each time. Also, the IC50 in data set [8] was 145 nM. Further, the fraction remaining at 0.5 h, 1 µM in data set [11] came to 28%; in [12], 35%.

For `CN(C)CCCNC(=O)c1cn2cc(-c3cccc4[nH]ncc34)nc(N3CCOCC3)c2n1`, the inhibition in data set [1] was under 50%; in [3], under 50%; in data set [4], under 50%; in data set [6] it was 50%; in [7] it was under 50%; in data set [9] it was under 50%. The compound further registered an inhibition in data set [10] of under 50%. In data set [2], this compound yielded an EC50 of 429 nM. Moreover, the Ratio Ki(app) in the data set listed under Homo sapiens is 12.2. Besides, the Ki in data set [5] was 44 nM; on PI3K p110 beta/p85 alpha it was over 500 nM. Half-maximal inhibition in [8] (IC50) required 35 nM.

Take `CS(=O)(=O)N1CCN(Cc2cn3cc(-c4cccc5[nH]ncc45)nc(N4CCOCC4)c3n2)CC1`: the inhibition in data set [1], in data set [3], in [4], in data set [6], in data set [7] and in [9] was under 50% in each case. This compound also came in with an inhibition in [10] of under 50%. The inhibition at 10 µM against CYP1A2, on CYP3A4, against CYP2C19, on CYP2C9 and against CYP2D6 was under 25% throughout. The Ki at PI3K p110 beta/p85 alpha was over 500 nM. Further, the figures for the amount remaining at 0.5 h, 1 µM in data set [11] and in data set [12] were 32% and 48%, respectively.

As to `CS(=O)(=O)N1CCN(Cc2cn3c(C#N)c(-c4cccc5[nH]ncc45)nc(N4CCOCC4)c3n2)CC1`, the inhibition in [1] is under 50%; in data set [3], under 50%; in data set [4], under 50%; in data set [6] it was 50%; in data set [7], under 50%; in data set [9], under 50%. Further, the inhibition in data set [10] was under 50%. This compound also registered a half-maximal effective concentration (EC50) in [2] of 203 nM. Besides, in the data set listed under Homo sapiens, the Ratio Ki(app) stood at 9.5. Moreover, the Ki in data set [5] is 410 nM; on PI3K p110 beta/p85 alpha, over 500 nM. Half-maximal inhibition in data set [8] (IC50) was put at 194 nM.
